Measured values published in PubChem BioAssay AID493051 (Broad Institute, 2011).
Active and inactive are the calls of the source.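 Rule for the calls: active = viability loss with dose, its half-maximal concentration at most ten times the top valid tested dose; inconclusive = flat viability loss of 30 to 70 percent, or poor fit; inactive = the rest.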

system: not listed separately; experiment: cytotoxicity in BJeH fibroblasts, dose response, counter-screen for Ras selective lethality project, BJeH cells, dry powder, set 2 (AID 493051); details: BJeH fibroblast viability, Alamar Blue fluorescence, 48 h; at 48 µM (top of the series)
How it was run: (§1)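 system = hTERT-immortalized BJ fibroblasts (BJeH) | signal = Alamar Blue fluorescence (544 nm ex, 590 nm em) | schedule = 48 h compound treatment at 37 °C, ~16 h dye incubation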

| Compound | activity change, negative = viability loss |
| --- | --- |
| Cc1onc(C(=O)N2CCN(C(c3ccccc3)c3ccccc3)CC2)c1N | 5.64% (inactive) |
| Cc1onc(C(=O)N2CCN(C(c3ccccc3)c3ccccc3)CC2)c1C | 46.9% (inactive) |
| Cc1onc(C(=O)N2CCN(C(c3ccccn3)c3ccccn3)CC2)c1[N+](=O)[O-] | -5.34% (inactive) |
| Cc1onc(C(=O)N2CCN(C(c3ccccc3)c3ccccc3)CC2)c1Br | 22.7% (inactive) |
| O=[N+]([O-])c1ccc(CN2CCN(C(c3ccccc3)c3ccccc3)CC2)o1 | -9.67% (inactive) |
| Cc1onc(C(=O)NCCNC(c2ccccc2)c2ccccc2)c1[N+](=O)[O-] | -6.54% (inactive) |
| CC(C)c1onc(C(=O)N2CCN(C(c3ccccc3)c3ccccc3)CC2)c1[N+](=O)[O-] | 18.4% (inactive) |
| Cc1onc(C(=O)N2CCN(C(c3ccncc3)c3ccncc3)CC2)c1[N+](=O)[O-] | 4.32% (inactive) |
| O=C(c1noc2ccccc12)N1CCN(C(c2ccccc2)c2ccccc2)CC1 | 27.9% (inactive) |
| Cc1oc(C)c(C(=O)N2CCN(C(c3ccccc3)c3ccccc3)CC2)c1C | 49.1% (inactive) |
| CC(=O)Nc1c(C(=O)N2CCN(C(c3ccccc3)c3ccccc3)CC2)noc1C | 15.6% (inactive) |
| Cc1ccc(C(=O)N2CCN(C(c3ccccc3)c3ccccc3)CC2)c([N+](=O)[O-])c1 | 19.4% (inactive) |
| Cc1onc(C(=O)N2CCN(C(c3ccccc3)c3ccccc3)CC2)c1NS(C)(=O)=O | 8.49% (inactive) |

same assay, conditions: BJeH fibroblast viability, Alamar Blue fluorescence, 48 h; at 68 µM (top of the series)

| Compound | activity change, negative = viability loss |
| --- | --- |
| Cc1onc(C(=O)NCc2ccc(F)cc2)c1[N+](=O)[O-] | 13.9% (inactive) |
| Cc1onc(C(=O)N2CCOCC2)c1[N+](=O)[O-] | 10.9% (inactive) |
| Cc1onc(C(=O)N2CCN(Cc3ccccc3)CC2)c1[N+](=O)[O-] | 7.25% (inactive) |
| Cc1cc(C(=O)N2CCN(Cc3ccccc3)CC2)no1 | 3.96% (inactive) |
| CCOC(=O)N1CCN(C(=O)c2noc(C)c2[N+](=O)[O-])CC1 | 7.91% (inactive) |
| COc1ccccc1N1CCN(C(=O)c2noc(C)c2[N+](=O)[O-])CC1 | 10.7% (inactive) |

system: BJeH fibroblast viability, Alamar Blue fluorescence, 48 h; experiment: as above; details: not given
How it was run: as §1

| Compound | AC50 |
| --- | --- |
| COc1ccc(C(c2ccc(OC)cc2)N2CCN(C(=O)c3noc(C)c3[N+](=O)[O-])CC2)cc1 | 9.36 µM |
| O=C(NCCNC(c1ccccc1)c1ccccc1)c1ccc([N+](=O)[O-])o1 | 3.33 µM |
| Cc1onc(C(=O)N2CCN(C(c3ccc(Cl)cc3)c3ccc(Cl)cc3)CC2)c1[N+](=O)[O-] | 0.628 µM |
| COc1ccc(C(c2ccc(OC)cc2)N2CCN(C(=O)c3ccc([N+](=O)[O-])o3)CC2)cc1 | 6.29 µM |
| O=C(c1ccc([N+](=O)[O-])o1)N1CCN(C(c2ccccc2)c2ccccc2)CC1 | 17.7 µM |
| Cc1onc(C(=O)N2CCN(C(c3ccc(F)cc3)c3ccc(F)cc3)CC2)c1[N+](=O)[O-] | 1.49 µM |
| O=C(c1ccc([N+](=O)[O-])o1)N1CCN(C(c2ccc(F)cc2)c2ccc(F)cc2)CC1 | 11.8 µM |
| Cc1onc(C(=O)N2CCCN(C(c3ccccc3)c3ccccc3)CC2)c1[N+](=O)[O-] | 5.13 µM |
| Cc1onc(C(=O)N2CCN(C(c3ccccc3)c3ccc(Cl)cc3)CC2)c1[N+](=O)[O-] (stereo not given) | 0.958 µM |
| O=C(c1ccc([N+](=O)[O-])o1)N1CCCN(C(c2ccccc2)c2ccccc2)CC1 | 63.2 µM |
| Cc1onc(C(=O)N2CCN(C(c3ccccc3)c3ccccc3)CC2)c1[N+](=O)[O-] | 7.89 µM |
